Reference: ChEMBL document CHEMBL1921709, “Synthesis and activity of new macrolones: conjugates between 6(7)-(2'-aminoethyl)-amino-1-cyclopropyl-3-carboxylic acid (2'-hydroxyethyl) amides and 4″-propenoyl-azithromycin” (2011)
Values after ≈ are worked out from the molar mass of the structure shown.

Columns and labels:
Format in all cases: functional
Streptococcus pneumoniae [1] = test: Antibacterial activity against efflux-mediated macrolide-resistant Streptococcus pneumoniae Ci137 by broth microdilution method
Summary of the method: (§1)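 CLSI broth microdilution MIC with automated double dilutions of compound. The medium was supplemented with 5% horse serum in place of lysed blood. Bacteria were pre-grown on appropriate agar plates.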

Streptococcus pneumoniae [2] = test: Antibacterial activity against inducible macrolide-resistant, constitutive lincosamide and streptogramin-resistant Streptococcus pneumoniae 134 GR M by broth microdilution method; summary of the method: as §1
Staphylococcus aureus [3] = test: Antibacterial activity against inducible macrolide, lincosamide and streptogramin B-resistant Staphylococcus aureus 90256/97 by broth microdilution method
Summary of the method: (§2)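 Standard CLSI broth microdilution MIC test with automated double dilutions of compound. Bacteria were pre-grown on appropriate agar plates.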

Moraxella catarrhalis = test: Antibacterial activity against Moraxella catarrhalis ATCC 23246 by broth microdilution method
Summary of the method: (§3)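 Broth microdilution following CLSI guidelines, using two-fold serial dilutions of compound. Bacteria were first grown on appropriate agar plates. Read-out is growth inhibition, reported as MIC.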

Streptococcus pneumoniae [4] = test: Antibacterial activity against constitutive macrolide, lincosamide, streptogramin-resistant Streptococcus pneumoniae 58 spain by broth microdilution method; summary of the method: as §1
Streptococcus pyogenes [5] = test: Antibacterial activity against efflux-mediated macrolide-resistant Streptococcus pyogenes Finland 2 by broth microdilution method; summary of the method: as §1
Haemophilus influenzae = test: Antibacterial activity against Haemophilus influenzae ATCC 49247 by broth microdilution method; summary of the method: as §3
Staphylococcus aureus [6] = test: Antibacterial activity against efflux-mediated macrolide-resistant Staphylococcus aureus PK1 by broth microdilution method; summary of the method: as §2
Streptococcus pyogenes [7] = test: Antibacterial activity against inducible macrolide-lincosamide-streptogramin B resistant Streptococcus pyogenes Finland 11 by broth microdilution method; summary of the method: as §1
Streptococcus pyogenes [8] = test: Antibacterial activity against constitutive macrolide, lincosamide, streptogramin-resistant Streptococcus pyogenes 166 GR-Micro by broth microdilution method; summary of the method: as §1
Staphylococcus aureus [9] = test: Antibacterial activity against erythromycin-sensitive Staphylococcus aureus ATCC 13709 by broth microdilution method; summary of the method: as §3
Streptococcus pyogenes [10] = test: Antibacterial activity against erythromycin-sensitive Streptococcus pyogenes 3565 by broth microdilution method
Summary of the method: (§4)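 Broth microdilution following CLSI guidelines, except that 5% horse serum replaced lysed blood in the Streptococcus medium. Two-fold serial dilutions of compound were used. Bacteria were first grown on appropriate agar plates. Read-out is growth inhibition, reported as MIC.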

Streptococcus pneumoniae [11] = test: Antibacterial activity against erythromycin-sensitive Streptococcus pneumoniae SP 030 by broth microdilution method; summary of the method: as §4
Staphylococcus aureus [12] = test: Antibacterial activity against constitutive macrolide, lincosamide, streptogramin-resistant Staphylococcus aureus PK2 by broth microdilution method; summary of the method: as §2

Compound | MIC (Streptococcus pneumoniae [1]) [µg/mL] | MIC (Streptococcus pneumoniae [2]) [µg/mL] | MIC (Staphylococcus aureus [3]) [µg/mL] | MIC (Moraxella catarrhalis) [µg/mL] | MIC (Streptococcus pneumoniae [4]) [µg/mL] | MIC (Streptococcus pyogenes [5]) [µg/mL] | MIC (Haemophilus influenzae) [µg/mL] | MIC (Staphylococcus aureus [6]) [µg/mL] | MIC (Streptococcus pyogenes [7]) [µg/mL] | MIC (Streptococcus pyogenes [8]) [µg/mL] | MIC (Staphylococcus aureus [9]) [µg/mL] | MIC (Streptococcus pyogenes [10]) [µg/mL] | MIC (Streptococcus pneumoniae [11]) [µg/mL] | MIC (Staphylococcus aureus [12]) [µg/mL]
CC[C@H]1OC(=O)[C@H](C)[C@@H](O[C@H]2C[C@@](C)(OC)[C@@H](OC(=O)CCN(C)CCNc3cc4c(cc3F)c(=O)c(C(=O)NCCO)cn4C3CC3)[C@H](C)O2)[C@H](C)[C@@H](O[C@@H]2O[C@H](C)C[C@H](N(C)C)[C@H]2O)[C@](C)(O)C[C@@H](C)CN(C)[C@H](C)[C@@H](O)[C@]1(C)O | 2 (≈ 1.72 µM) | 16 (≈ 13.7 µM) | > 64 | 8 (≈ 6.86 µM) | > 64 | 16 (≈ 13.7 µM) | 16 (≈ 13.7 µM) | > 64 | 16 (≈ 13.7 µM) | > 64 | 16 (≈ 13.7 µM) | 0.5 (≈ 0.429 µM) | ≤ 0.125 | > 64
COC(=O)c1cn(C2CC2)c2cc(Cl)c(NCCNC(=O)OC(C)(C)C)cc2c1=O | > 64 | > 64 | > 64 | > 64 | > 64 | > 64 | > 64 | > 64 | > 64 | > 64 | > 64 | > 64 | > 64 | > 64
COC(=O)c1cn(C2CC2)c2cc(NCCNC(=O)OC(C)(C)C)c(F)cc2c1=O | > 64 | > 64 | > 64 | 8 (≈ 19.1 µM) | > 64 | > 64 | > 64 | > 64 | > 64 | > 64 | > 64 | > 64 | > 64 | > 64
CC(C)(C)OC(=O)NCCNc1cc2c(=O)c(C(=O)NCCO)cn(C3CC3)c2cc1Cl | > 64 | > 64 | > 64 | 32 (≈ 68.8 µM) | > 64 | > 64 | > 64 | > 64 | > 64 | > 64 | > 64 | 64 (≈ 138 µM) | 16 (≈ 34.4 µM) | > 64
CC(C)(C)OC(=O)NCCNc1cc2c(cc1F)c(=O)c(C(=O)NCCO)cn2C1CC1 | > 64 | > 64 | > 64 | 16 (≈ 35.7 µM) | > 64 | > 64 | > 64 | > 64 | > 64 | > 64 | 64 (≈ 143 µM) | 16 (≈ 35.7 µM) | 16 (≈ 35.7 µM) | > 64
NCCNc1cc2c(=O)c(C(=O)NCCO)cn(C3CC3)c2cc1Cl | > 64 | > 64 | > 64 | 64 (≈ 175 µM) | > 64 | > 64 | > 64 | > 64 | > 64 | > 64 | > 64 | > 64 | 64 (≈ 175 µM) | > 64
